GASC1 inh – inhibitors of human demethylase GASC-1 KDM4C; AID 720574; 0.15% of 96,000 active; inhibition, % at 12.5 µM; Q9H3R0; GST-KDM4C 2-372, H3K9me3 peptide, LANCE TR-FRET;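 active = mean replicate inhibition above about 25%, with at least 55% of replicates also reaching it, limit read from the data, passing the limit was not always enough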
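System – N-terminal GST-fused human GASC-1 (KDM4C) fragment, residues 2-372 · Input – enzyme final amount 10 nM · Technique – LANCE TR-FRET, Eu antibody, ULight-streptavidin, EDTA, ex 340 nm, em 618/671 nm · Medium – HEPES buffer, pH 7.5, plus ascorbate · Incubation – enzyme reaction 30 min, then detection 60 min, both room temperature · Reagent – H3K9me3 peptide with Fe(II)/2OG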
IDH1 R132H inh – blocks human IDH1 R132H reductase activity. O75874. diaphorase/resazurin fluorescence, 60 min. inhibition, % at 10 µM. 0.18% of 70,000 active. AID 624101; in the data active = inhibition above about 34%
Target sequence (O75874 whole entry R132H): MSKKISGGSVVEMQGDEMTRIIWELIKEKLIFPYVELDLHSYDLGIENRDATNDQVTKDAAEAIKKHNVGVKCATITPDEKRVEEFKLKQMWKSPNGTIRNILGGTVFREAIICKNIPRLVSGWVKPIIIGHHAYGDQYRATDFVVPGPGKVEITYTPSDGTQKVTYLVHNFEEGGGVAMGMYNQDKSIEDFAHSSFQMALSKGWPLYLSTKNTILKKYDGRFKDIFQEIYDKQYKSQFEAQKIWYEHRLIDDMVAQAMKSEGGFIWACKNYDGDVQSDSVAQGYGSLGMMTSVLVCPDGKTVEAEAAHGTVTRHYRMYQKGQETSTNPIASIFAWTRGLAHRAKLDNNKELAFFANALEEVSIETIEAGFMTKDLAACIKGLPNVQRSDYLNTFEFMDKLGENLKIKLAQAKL
T cruzi growth-1 – blocks T. cruzi growth in NIH3T3 culture. T. cruzi beta-gal in NIH3T3, GalScreen luminescence, 90 h. inhibition, % at 8.34 µM. 5.9% of 77,000 active;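 active = mean inhibition above about 93%, with at least 55% of replicates each passing it, limit read from the data, passing the limit was not always enough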
T cruzi growth-2 – blocks T. cruzi growth in NIH3T3 host cells; shares compounds with T cruzi growth-1; T. cruzi beta-gal in NIH3T3, GalScreen luminescence, 90 h; inhibition, % at 8.35 µM; 72% of 5,600 active; AID 651739;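 active = mean replicate inhibition above about 95% and at least 55% of replicates individually reaching it, limit read from the data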
T cruzi growth-3 – Trypanosoma cruzi proliferation inhibition | shares compounds with T cruzi growth-1 | T. cruzi beta-gal in NIH3T3, GalScreen luminescence, 90 h | inhibition, % at 2.09 µM | 21% of 5,600 active | AID 651740;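 active = mean inhibition above about 95%, with at least 55% of replicates also reaching it, limit read from the data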
NIH3T3 tox – kills mouse NIH/3T3 fibroblasts | shares compounds with T cruzi growth-1 | NIH/3T3 viability, CellTiter-Glo ATP luminescence, 90 h | cytotoxicity (signal decrease), % at 8.35 µM | 14% of 5,600 active | AID 651742;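 active = mean signal decrease across replicates above about 35% based on untreated-well scatter, with enough replicates individually passing, limit read from the data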
NIH3T3 tox 2 – kills mouse NIH/3T3 fibroblasts. shares compounds with T cruzi growth-1. NIH/3T3 viability, CellTiter-Glo ATP luminescence, 90 h. inhibition, % at 24.9 µM. 56% of 5,600 active. AID 651744;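 active = mean loss of cell viability signal at or above a set limit, and enough replicates individually reaching it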
A number is an active result; i = inactive; ? = inconclusive; nt = no result given. The entries come from a sample that favours hits as a whole.

SMILES	GASC1 inh	IDH1 R132H inh	T cruzi growth-1	T cruzi growth-2	T cruzi growth-3	NIH3T3 tox	NIH3T3 tox 2
COCCOC(=O)N1C(=O)[C@@]2(c3cc(C#CCC(C(=O)OC)C(=O)OC)ccc31)[C@H](c1ccccc1OCCO)N1[C@H](c3ccccc3)[C@H](c3ccccc3)OC(=O)[C@H]1[C@@H]2C(N)=O	nt	i	nt	nt	nt	nt	nt
N#Cc1ccc(-c2ccc3c(c2)[C@@H]2[C@@H](CCN2C(=O)c2ccncc2)[C@H](CO)N3)cc1	i	nt	i	nt	nt	nt	nt
CCC(Sc1nnc(C)s1)C(=O)Nc1ccc(Cl)cc1 (centres undefined)	nt	i	nt	nt	nt	nt	nt
N#C[C@H]1N[C@H](CO)[C@H]1c1ccc(C#Cc2ccccc2F)cc1	i	nt	i	nt	nt	nt	nt
CS(=O)(=O)N1[C@H](C#N)[C@H](c2ccc(C#CC3CCCC3)cc2)[C@@H]1CO	i	nt	99	103	i	i	35
CCC(=O)N(C)C[C@@H]1Oc2cc(C#CC3CCCCC3)ccc2S(=O)(=O)N([C@H](C)CO)C[C@@H]1C	i	i	110	95	i	i	104
CCOC(=O)c1c(CSc2nc(C)cc(C)n2)nc2c3ccccc3ccn12	nt	i	nt	nt	nt	nt	nt
C[C@H]1CN([C@@H](C)CO)S(=O)(=O)c2ccc(-c3ccncc3)cc2O[C@@H]1CN(C)C(=O)Nc1ccc(C(F)(F)F)cc1	i	i	102.1	104.3	i	i	78.8
N#Cc1ccc(-c2ccc([C@@H]3[C@H](CO)N4CCCCN(C(=O)Nc5ccc(F)cc5)C[C@@H]34)cc2)cc1	i	nt	i	nt	nt	nt	nt
O=C(C[C@H]1CC[C@@H]2[C@H](COC[C@@H](O)CN2CCC(F)(F)F)O1)N1CCC(Cc2ccccc2)CC1	i	nt	?	i	i	i	i
C[C@@H]1CN([C@H](C)CO)C(=O)c2cc(NS(=O)(=O)c3ccc(Cl)cc3)ccc2O[C@@H](C)CCCCO[C@@H]1CN(C)Cc1ccncc1	i	i	i	nt	nt	nt	nt
CC(C)(CSc1nnc(Nc2ccccc2)s1)NS(=O)(=O)c1ccc(Cl)cc1	nt	i	nt	nt	nt	nt	nt
Cc1noc(C)c1S(=O)(=O)N(C)C[C@@H]1OCCCC[C@@H](C)Oc2ccc(NC(=O)Nc3ccccc3)cc2C(=O)N([C@H](C)CO)C[C@H]1C	i	i	nt	nt	nt	nt	nt
CN1C(=O)c2cc(NC(=O)c3ccc(F)c(F)c3)ccc2OC[C@@H]2O[C@H](CC(=O)N[C@H]3CCN(Cc4ccccc4)C3)CC[C@@H]21	i	nt	104	104	i	i	32
COc1cccc(S(=O)(=O)N(C)C[C@H]2Oc3cc(C#CCN(C)C)ccc3S(=O)(=O)N([C@@H](C)CO)C[C@H]2C)c1	i	i	i	nt	nt	nt	nt
CN1c2ccc(-c3ccccc3)cc2[C@H]2[C@H](CCN2C(=O)c2ccc(F)cc2)[C@H]1CO	i	nt	i	nt	nt	nt	nt
COc1cccc(S(=O)(=O)Nc2ccc3c(c2)OC[C@@H](C)N(Cc2ccccc2F)C[C@@H](C)[C@H](OC)CN(C)C3=O)c1	i	i	96	105	i	i	i
O=S(=O)(c1cccs1)N1CCCCN2[C@H](C1)[C@H](c1ccc(Br)cc1)[C@@H]2CO	i	nt	109	100	i	i	i
C[C@H](CO)N1C[C@H](C)[C@@H](CN(C)S(=O)(=O)c2ccc(Cl)cc2)OCCCC[C@H](C)Oc2ccc(NC(=O)NC3CCCCC3)cc2C1=O	i	nt	106	109	i	i	i
CCCC#Cc1ccc([C@@H]2[C@@H](CO)N(C(=O)CN3CCOCC3)[C@H]2C#N)cc1	i	nt	?	nt	nt	nt	nt
C[C@@H]1CN([C@H](C)CO)C(=O)c2cc(NS(=O)(=O)c3cccs3)ccc2O[C@@H]1CN(C)Cc1ccc(-c2ccccc2)cc1	i	i	93	i	i	i	i
CCCNC(=O)N(C)C[C@H]1Oc2ncc(C#Cc3ccccc3F)cc2C(=O)N([C@H](C)CO)C[C@H]1C	i	i	i	nt	nt	nt	nt
C[C@@H]1CN([C@@H](C)CO)S(=O)(=O)c2ccc(C#CCN(C)C)cc2O[C@@H]1CN(C)Cc1ccccc1F	i	i	i	nt	nt	nt	nt
C[C@@H]1CN([C@@H](C)CO)S(=O)(=O)c2ccc(-c3ccc(C#N)cc3)cc2O[C@@H]1CN(C)Cc1cccc(F)c1	i	nt	nt	nt	nt	nt	nt
CCOC(=O)c1c(NC(=O)c2nc3ncccn3n2)sc(C)c1C	nt	i	nt	nt	nt	nt	nt
CCOC(=O)CSc1nc(-c2ccccc2)c2cc(Cl)ccc2n1	nt	i	nt	nt	nt	nt	nt
CC(Oc1cccc(NC(=O)c2ccc(Br)cc2)c1)C(=O)c1ccccc1 (centres undefined)	nt	i	nt	nt	nt	nt	nt

Assay outcomes (PubChem)
